As usually defined, the IC50 is the concentration at which inhibition is half-maximal. Low values mean greater potency in that assay, high ones weaker potency in that assay.

Data on 17 compounds can be found in ChEMBL document CHEMBL1133940, “A novel class of inhibitors for steroid 5alpha-reductase: synthesis and evaluation of umbelliferone derivatives” (Bioorg Med Chem Lett, 2001).

The target of the experiment is T1, 3-oxo-5-alpha-steroid 4-dehydrogenase 1 (Homo sapiens, UniProt P18405).
T1 sequence (P18405 whole entry): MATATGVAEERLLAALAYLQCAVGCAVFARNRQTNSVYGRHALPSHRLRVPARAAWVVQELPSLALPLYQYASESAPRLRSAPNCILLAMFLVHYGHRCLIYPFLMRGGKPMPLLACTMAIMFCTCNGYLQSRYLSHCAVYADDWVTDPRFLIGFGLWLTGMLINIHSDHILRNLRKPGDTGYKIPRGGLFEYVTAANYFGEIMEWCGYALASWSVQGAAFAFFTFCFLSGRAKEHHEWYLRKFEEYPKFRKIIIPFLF
Put plainly: Inhibitory activity against 5-alpha-reductase type 1 in cell culture system using LNCaP cells (androgen-sensitive human prostatic cancer cell line). It counts as cell-based. In outline:
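LNCaP cells (express 5aR-1 only) seeded at 2×10⁵ cells/mL/well, grown 24 h in medium with 5% hormone-free FBS. Then exposed to [³H]-testosterone plus test sample (final 0.5% DMSO) for 18 h. Medium extracted with ethyl acetate, [³H]-T and [³H]-DHT separated by TLC. Conversion = DHT radioactivity/(T+DHT). IC50 ([…]) relative to 0.5% DMSO control.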

Where “and” joins values, the source holds several entries; their conditions need not be identical. Equal entries are not always repeated. Where only a bound is given, the exact number is not on record here.

Regarding `C#CCOc1ccc2ccc(=O)oc2c1`, the IC50 was > 99.9 µM.
The same measure for `C=CCc1c(OC(=O)Nc2ccccc2)ccc2ccc(=O)oc12`: 0.622 µM and 0.62 µM; for `C=CCOc1ccc2ccc(=O)oc2c1` [7-ALLYLOXYCOUMARIN]: > 98.9 µM.
Regarding `CC(C)(C)NC(=O)[C@H]1CC[C@H]2[C@@H]3CC[C@H]4NC(=O)C=C[C@]4(C)[C@H]3CC[C@]12C` [FINASTERIDE], the IC50 was 53.1 µM and 53 µM.
The same measure for `C=CCc1c(O)ccc2ccc(=O)oc12`: 0.989 µM and 0.99 µM; for `C=CCc1c(OCc2ccccc2)ccc2ccc(=O)oc12`: > 13.7 µM.
With `C=CC(C)(C)Oc1ccc2ccc(=O)oc2c1` the figure was 1.3 µM; with `C=CCc1c(OCCO)ccc2ccc(=O)oc12`, > 81.2 µM.
The same measure for `C=CCc1c(OCC(C)=O)ccc2ccc(=O)oc12`: > 77.4 µM.
For the compound `C=CCc1c(OC(C)(C)C=C)ccc2ccc(=O)oc12`, the IC50 is 50.3 µM.
The same measure for `C=CCc1c(OC)ccc2ccc(=O)oc12`: > 18.5 µM.
The same measure for `C#CC(C)(C)Oc1ccc2ccc(=O)oc2c1CC=C`: > 14.9 µM; for `C=CCc1c(OC(C)=O)ccc2ccc(=O)oc12`: 0.819 µM and 0.82 µM; for `C=CCc1c(OC(=O)c2ccccc2)ccc2ccc(=O)oc12`: 0.49 µM.
As to `C=CCc1cc2ccc(=O)oc2cc1O`, the IC50 was 8.41 µM and 8.4 µM.
The same measure for `O=c1ccc2ccc(O)cc2o1` [UMBELLIFERONE]: > 123 µM; for `C#CC(C)(C)Oc1ccc2ccc(=O)oc2c1`: > 87.6 µM.
